Here are results for 2 compounds from ChEMBL document CHEMBL3603808, “Discovery and structure of a new inhibitor scaffold of the autophagy initiating kinase ULK1” (Bioorg Med Chem, 2015).

Assay [1] has as its target Ribosomal protein S6 kinase alpha-1 (Homo sapiens) (UniProt Q15418). Nature of the assay: Inhibition of RSK1 (unknown origin) at 2 uM by radioactive filter-binding assay. The method in brief:
(§1)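 Panel profiling of one compound against 50 kinases, carried out in duplicate at the International Centre for Protein Kinase Profiling. Radioactive filter-binding format.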

Assay [2] concerns the target T1, Serine/threonine-protein kinase ULK1 (Homo sapiens, UniProt O75385).
T1 sequence (O75385 whole entry): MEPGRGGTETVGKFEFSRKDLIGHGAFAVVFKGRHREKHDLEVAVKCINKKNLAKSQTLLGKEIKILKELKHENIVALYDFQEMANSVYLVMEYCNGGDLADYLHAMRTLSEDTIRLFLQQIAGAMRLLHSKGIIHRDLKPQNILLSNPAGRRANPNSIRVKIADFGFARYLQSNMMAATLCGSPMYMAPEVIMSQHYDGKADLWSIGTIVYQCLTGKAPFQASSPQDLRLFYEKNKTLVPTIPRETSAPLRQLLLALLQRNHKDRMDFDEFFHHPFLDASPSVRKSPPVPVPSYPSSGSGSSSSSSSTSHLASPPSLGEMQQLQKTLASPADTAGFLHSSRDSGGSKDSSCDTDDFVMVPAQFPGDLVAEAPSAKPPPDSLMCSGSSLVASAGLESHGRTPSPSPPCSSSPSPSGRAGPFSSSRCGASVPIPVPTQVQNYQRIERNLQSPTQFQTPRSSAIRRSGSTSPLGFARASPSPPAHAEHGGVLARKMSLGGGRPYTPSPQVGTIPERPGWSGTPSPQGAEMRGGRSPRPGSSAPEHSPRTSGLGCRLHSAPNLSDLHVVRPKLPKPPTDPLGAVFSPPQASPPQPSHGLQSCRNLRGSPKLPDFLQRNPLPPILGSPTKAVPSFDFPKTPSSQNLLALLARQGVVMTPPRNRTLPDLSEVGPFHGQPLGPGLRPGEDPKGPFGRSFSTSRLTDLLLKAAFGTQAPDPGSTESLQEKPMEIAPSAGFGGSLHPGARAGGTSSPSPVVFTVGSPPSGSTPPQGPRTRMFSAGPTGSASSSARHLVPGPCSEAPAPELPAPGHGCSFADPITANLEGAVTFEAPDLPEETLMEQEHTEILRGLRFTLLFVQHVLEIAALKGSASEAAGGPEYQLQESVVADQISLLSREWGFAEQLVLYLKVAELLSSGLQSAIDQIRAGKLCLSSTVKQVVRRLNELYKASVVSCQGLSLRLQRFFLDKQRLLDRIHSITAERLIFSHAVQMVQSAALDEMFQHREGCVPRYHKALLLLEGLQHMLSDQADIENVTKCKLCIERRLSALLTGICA
Nature of the assay: Inhibition of SUMO-tagged ULK1 (unknown origin) kinase domain expressed in KRX cells using [32P]-gamma-ATP and myelin basic protein substrate incubated for 7 mins. Format: cell-based. The method in brief:
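Enzyme at 5 nM with 50 µM cold ATP, 0.05 µCi/µl 32P-γ-ATP and 20 µM myelin basic protein as substrate. Reactions were spotted onto nitrocellulose, washed three times in 1% phosphoric acid, dried and imaged by phosphorimager. IC50 from curve fitting; duplicate.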

Assay [3] has as its target MAP/microtubule affinity-regulating kinase 3 (Homo sapiens) (UniProt P27448). The assay is described as follows: Inhibition of MARK3 (unknown origin) at 2 uM by radioactive filter-binding assay. Put shortly: as §1
In assay [4] the target is T2, AMP-activated protein kinase, AMPK (Homo sapiens) (UniProt P54646+O43741+P54619+Q9UGJ0+Q9Y478+Q13131+Q9UGI9). The assay is described as follows: Inhibition of AMPK (unknown origin) at 2 uM by radioactive filter-binding assay. It is filed as protein-complex assay. Put shortly: as §1
Assay [5] addresses Mitogen-activated protein kinase kinase kinase 11 (Homo sapiens) (UniProt Q16584). The assay is described as follows: Inhibition of MLK3 (unknown origin) at 2 uM by radioactive filter-binding assay. The method in brief:
as §1

The target in assay [6] is Tyrosine-protein kinase SYK (Homo sapiens) (UniProt P43405). The assay is described as follows: Inhibition of SYK (unknown origin) at 2 uM by radioactive filter-binding assay. Put shortly: as §1
In assay [7] the target is Tyrosine-protein kinase JAK2 (Homo sapiens) (UniProt O60674). The assay is described as follows: Inhibition of JAK2 (unknown origin) at 2 uM by radioactive filter-binding assay. The method in brief:
as §1

Assay [8] has as its target Serine/threonine-protein kinase TBK1 (Homo sapiens) (UniProt Q9UHD2). The assay is described as follows: Inhibition of TBK1 (unknown origin) at 2 uM by radioactive filter-binding assay. Put shortly: as §1
For assay [9], the target named is Vascular endothelial growth factor receptor (Homo sapiens) (UniProt P17948+P35916+P35968). Nature of the assay: Inhibition of VEGFR (unknown origin) at 2 uM by radioactive filter-binding assay. Format: protein assay. The method in brief: as §1
Assay [10] has as its target High affinity nerve growth factor receptor (Homo sapiens) (UniProt P04629). The assay is described as follows: Inhibition of TRKA (unknown origin) at 2 uM by radioactive filter-binding assay. Put shortly:
as §1

The target of assay [11] is Mitogen-activated protein kinase kinase kinase 11 (Homo sapiens) (UniProt Q16584). The assay is described as follows: Inhibition of MLK3 (unknown origin) at 250 nM by radioactive filter-binding assay. Put shortly:
as §1

For assay [12], the target named is SRSF protein kinase 1 (Homo sapiens) (UniProt Q96SB4). The assay is described as follows: Inhibition of SRPK1 (unknown origin) at 250 nM by radioactive filter-binding assay. Put shortly:
as §1

The target in assay [13] is Tyrosine-protein kinase BTK (Homo sapiens) (UniProt Q06187). The assay is described as follows: Inhibition of BTK (unknown origin) at 250 nM by radioactive filter-binding assay. Put shortly:
as §1

Assay [14] addresses Serine/threonine-protein kinase N2 (Homo sapiens) (UniProt Q16513). Nature of the assay: Inhibition of PRK2 (unknown origin) at 250 nM by radioactive filter-binding assay. Put shortly:
as §1

Assay [15] addresses High affinity nerve growth factor receptor (Homo sapiens) (UniProt P04629). The assay is described as follows: Inhibition of TRKA (unknown origin) at 250 nM by radioactive filter-binding assay. The method in brief:
as §1

The target of assay [16] is T2, AMP-activated protein kinase, AMPK (Homo sapiens). The assay is described as follows: Inhibition of AMPK (unknown origin) at 250 nM by radioactive filter-binding assay. Format: protein-complex assay. Put shortly:
as §1

Assay [17] has as its target Glycogen synthase kinase-3 beta (Homo sapiens) (UniProt P49841). The assay is described as follows: Inhibition of GSK3beta (unknown origin) at 250 nM by radioactive filter-binding assay. The method in brief: as §1
The species entered for assay [18] is Homo sapiens. The assay is described as follows: Inhibition of Aurora (unknown origin) at 250 nM by radioactive filter-binding assay. The method in brief:
as §1

Assay [19] has as its target Serine/threonine-protein kinase D1 (Homo sapiens) (UniProt Q15139). The assay is described as follows: Inhibition of PKD1 (unknown origin) at 250 nM by radioactive filter-binding assay. Put shortly:
as §1

In assay [20] the target is Calcium/calmodulin-dependent protein kinase type 1 (Homo sapiens) (UniProt Q14012). Nature of the assay: Inhibition of CAMK1 (unknown origin) at 250 nM by radioactive filter-binding assay. Put shortly:
as §1

In assay [21] the target is Casein kinase I isoform delta (Homo sapiens) (UniProt P48730). Nature of the assay: Inhibition of CK1delta (unknown origin) at 250 nM by radioactive filter-binding assay. Put shortly: as §1
Assay [22] addresses Calcium/calmodulin-dependent protein kinase kinase 2 (Homo sapiens) (UniProt Q96RR4). The assay is described as follows: Inhibition of CAMKKB (unknown origin) at 250 nM by radioactive filter-binding assay. Put shortly:
as §1

In assay [23] the target is Receptor-interacting serine/threonine-protein kinase 2 (Homo sapiens) (UniProt O43353). Nature of the assay: Inhibition of RIPK2 (unknown origin) at 250 nM by radioactive filter-binding assay. The method in brief:
as §1

The target in assay [24] is Dual specificity tyrosine-phosphorylation-regulated kinase 1A (Homo sapiens) (UniProt Q13627). The assay is described as follows: Inhibition of DYRK1A (unknown origin) at 250 nM by radioactive filter-binding assay. Put shortly: as §1

The term inhibition denotes the change of the read-out against control, counted positive when it falls. In general, IC50 refers to the concentration at which inhibition is half-maximal. A high value points to weaker potency in that assay.

Sequence of High affinity nerve growth factor receptor (Homo sapiens) (P04629 33-796 limits assumed): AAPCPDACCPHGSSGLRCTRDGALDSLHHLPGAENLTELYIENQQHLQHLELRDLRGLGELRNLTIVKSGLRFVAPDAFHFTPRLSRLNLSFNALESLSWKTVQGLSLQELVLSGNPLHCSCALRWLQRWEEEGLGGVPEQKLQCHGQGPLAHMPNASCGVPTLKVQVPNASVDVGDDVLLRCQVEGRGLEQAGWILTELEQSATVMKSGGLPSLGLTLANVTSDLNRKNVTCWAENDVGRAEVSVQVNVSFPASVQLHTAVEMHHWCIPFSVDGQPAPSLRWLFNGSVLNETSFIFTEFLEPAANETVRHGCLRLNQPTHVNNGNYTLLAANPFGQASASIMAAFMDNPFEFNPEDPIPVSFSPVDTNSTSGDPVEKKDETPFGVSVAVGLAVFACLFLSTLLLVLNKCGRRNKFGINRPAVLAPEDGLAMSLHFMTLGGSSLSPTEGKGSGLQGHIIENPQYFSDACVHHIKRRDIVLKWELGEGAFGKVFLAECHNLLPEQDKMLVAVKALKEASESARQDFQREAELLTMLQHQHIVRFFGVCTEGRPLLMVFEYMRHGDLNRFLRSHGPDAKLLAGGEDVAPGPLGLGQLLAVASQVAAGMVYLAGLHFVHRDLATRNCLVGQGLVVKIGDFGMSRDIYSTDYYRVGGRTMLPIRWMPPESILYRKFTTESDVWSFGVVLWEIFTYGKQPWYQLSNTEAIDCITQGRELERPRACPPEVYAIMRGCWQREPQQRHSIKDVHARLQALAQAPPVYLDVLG
Sequence of Mitogen-activated protein kinase kinase kinase 11 (Homo sapiens) (Q16584 whole entry, looked up): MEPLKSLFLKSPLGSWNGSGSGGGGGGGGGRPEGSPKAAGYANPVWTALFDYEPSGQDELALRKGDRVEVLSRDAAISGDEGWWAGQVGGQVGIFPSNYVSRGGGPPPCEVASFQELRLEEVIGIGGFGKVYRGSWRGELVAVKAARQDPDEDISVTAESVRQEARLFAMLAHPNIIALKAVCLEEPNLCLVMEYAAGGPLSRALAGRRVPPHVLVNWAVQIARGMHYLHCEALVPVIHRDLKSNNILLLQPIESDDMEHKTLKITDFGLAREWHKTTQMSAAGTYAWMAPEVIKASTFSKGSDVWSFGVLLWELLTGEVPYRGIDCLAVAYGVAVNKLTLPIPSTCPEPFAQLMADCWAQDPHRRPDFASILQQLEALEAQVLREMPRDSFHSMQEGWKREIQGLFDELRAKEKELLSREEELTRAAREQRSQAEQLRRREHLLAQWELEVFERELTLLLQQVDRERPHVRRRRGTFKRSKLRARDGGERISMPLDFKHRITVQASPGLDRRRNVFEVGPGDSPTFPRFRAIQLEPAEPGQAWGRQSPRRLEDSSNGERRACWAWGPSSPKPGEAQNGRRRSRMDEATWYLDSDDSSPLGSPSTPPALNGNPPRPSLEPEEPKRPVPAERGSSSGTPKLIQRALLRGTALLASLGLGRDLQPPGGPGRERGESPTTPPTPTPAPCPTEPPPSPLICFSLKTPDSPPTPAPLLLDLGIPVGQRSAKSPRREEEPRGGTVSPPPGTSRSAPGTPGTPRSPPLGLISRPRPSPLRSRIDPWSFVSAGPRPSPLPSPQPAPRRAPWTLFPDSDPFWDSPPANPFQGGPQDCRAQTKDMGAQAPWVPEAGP
Sequence of Serine/threonine-protein kinase D1 (Homo sapiens) (Q15139 whole entry): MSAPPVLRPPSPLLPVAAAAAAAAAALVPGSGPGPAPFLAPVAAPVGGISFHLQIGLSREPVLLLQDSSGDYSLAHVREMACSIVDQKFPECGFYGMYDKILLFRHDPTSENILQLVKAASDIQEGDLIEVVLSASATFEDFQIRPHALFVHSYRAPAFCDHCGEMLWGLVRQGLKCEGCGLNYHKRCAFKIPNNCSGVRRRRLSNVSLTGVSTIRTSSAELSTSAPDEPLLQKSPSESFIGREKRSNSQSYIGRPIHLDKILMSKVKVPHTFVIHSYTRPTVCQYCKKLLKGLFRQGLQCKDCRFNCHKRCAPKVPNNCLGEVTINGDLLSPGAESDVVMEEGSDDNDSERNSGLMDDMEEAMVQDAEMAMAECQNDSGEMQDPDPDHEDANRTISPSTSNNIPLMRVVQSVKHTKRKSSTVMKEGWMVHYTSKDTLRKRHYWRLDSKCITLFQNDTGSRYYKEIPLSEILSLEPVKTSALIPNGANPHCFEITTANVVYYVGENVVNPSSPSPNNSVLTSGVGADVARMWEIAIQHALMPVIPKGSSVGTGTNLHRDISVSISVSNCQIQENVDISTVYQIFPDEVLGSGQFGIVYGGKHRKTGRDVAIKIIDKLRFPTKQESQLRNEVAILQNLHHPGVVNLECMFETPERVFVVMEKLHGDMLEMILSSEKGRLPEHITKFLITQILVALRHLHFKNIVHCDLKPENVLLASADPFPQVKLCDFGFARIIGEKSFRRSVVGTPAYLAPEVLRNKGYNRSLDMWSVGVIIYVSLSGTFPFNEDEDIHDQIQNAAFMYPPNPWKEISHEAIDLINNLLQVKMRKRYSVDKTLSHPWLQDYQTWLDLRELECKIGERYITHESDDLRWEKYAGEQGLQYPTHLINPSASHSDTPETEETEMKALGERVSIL
Sequence of Serine/threonine-protein kinase N2 (Homo sapiens) (Q16513 whole entry, looked up): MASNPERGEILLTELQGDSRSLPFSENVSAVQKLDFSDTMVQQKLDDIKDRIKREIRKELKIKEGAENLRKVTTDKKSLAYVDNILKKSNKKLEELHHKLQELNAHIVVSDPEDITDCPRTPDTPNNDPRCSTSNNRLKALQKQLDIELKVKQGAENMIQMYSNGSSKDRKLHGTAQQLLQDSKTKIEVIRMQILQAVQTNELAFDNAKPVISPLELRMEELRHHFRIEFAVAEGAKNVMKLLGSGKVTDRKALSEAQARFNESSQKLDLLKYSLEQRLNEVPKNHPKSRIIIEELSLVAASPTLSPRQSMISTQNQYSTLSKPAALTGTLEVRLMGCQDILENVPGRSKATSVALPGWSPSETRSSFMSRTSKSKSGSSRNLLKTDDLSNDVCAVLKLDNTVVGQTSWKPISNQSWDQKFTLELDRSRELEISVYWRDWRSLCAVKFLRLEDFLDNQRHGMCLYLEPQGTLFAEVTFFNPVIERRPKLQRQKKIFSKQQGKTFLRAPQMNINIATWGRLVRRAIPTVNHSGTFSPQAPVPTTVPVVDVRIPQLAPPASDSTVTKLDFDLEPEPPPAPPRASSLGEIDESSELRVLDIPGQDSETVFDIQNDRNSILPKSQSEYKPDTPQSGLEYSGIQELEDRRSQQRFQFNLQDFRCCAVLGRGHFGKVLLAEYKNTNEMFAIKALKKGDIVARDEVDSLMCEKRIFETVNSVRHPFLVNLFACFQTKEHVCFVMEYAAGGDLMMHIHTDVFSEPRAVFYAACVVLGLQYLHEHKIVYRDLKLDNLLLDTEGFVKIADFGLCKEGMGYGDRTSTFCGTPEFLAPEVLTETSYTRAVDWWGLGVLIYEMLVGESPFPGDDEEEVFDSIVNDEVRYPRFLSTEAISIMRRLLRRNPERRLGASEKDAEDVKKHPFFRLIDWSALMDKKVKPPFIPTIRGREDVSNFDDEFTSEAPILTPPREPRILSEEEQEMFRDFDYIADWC
Sequence of MAP/microtubule affinity-regulating kinase 3 (Homo sapiens) (P27448 whole entry, looked up): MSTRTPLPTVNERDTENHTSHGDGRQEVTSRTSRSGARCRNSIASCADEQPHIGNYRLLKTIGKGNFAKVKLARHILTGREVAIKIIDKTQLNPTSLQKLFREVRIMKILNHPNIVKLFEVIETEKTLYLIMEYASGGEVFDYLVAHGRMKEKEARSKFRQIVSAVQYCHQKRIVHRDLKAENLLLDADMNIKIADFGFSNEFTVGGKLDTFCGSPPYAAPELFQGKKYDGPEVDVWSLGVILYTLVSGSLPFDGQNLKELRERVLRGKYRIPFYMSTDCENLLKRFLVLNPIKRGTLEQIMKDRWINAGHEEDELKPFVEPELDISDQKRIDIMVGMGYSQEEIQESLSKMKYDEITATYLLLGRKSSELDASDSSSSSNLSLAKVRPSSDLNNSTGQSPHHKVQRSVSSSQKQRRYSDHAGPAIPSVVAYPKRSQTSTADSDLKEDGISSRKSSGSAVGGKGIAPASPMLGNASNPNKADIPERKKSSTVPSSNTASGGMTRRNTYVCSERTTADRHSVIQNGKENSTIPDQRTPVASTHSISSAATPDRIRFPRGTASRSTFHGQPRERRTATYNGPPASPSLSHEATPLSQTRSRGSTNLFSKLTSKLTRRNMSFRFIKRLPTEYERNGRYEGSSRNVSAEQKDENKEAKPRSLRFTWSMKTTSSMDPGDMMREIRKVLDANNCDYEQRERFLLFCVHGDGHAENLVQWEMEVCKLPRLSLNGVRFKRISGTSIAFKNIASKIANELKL
Sequence of Calcium/calmodulin-dependent protein kinase kinase 2 (Homo sapiens) (Q96RR4 2-588 limits assumed): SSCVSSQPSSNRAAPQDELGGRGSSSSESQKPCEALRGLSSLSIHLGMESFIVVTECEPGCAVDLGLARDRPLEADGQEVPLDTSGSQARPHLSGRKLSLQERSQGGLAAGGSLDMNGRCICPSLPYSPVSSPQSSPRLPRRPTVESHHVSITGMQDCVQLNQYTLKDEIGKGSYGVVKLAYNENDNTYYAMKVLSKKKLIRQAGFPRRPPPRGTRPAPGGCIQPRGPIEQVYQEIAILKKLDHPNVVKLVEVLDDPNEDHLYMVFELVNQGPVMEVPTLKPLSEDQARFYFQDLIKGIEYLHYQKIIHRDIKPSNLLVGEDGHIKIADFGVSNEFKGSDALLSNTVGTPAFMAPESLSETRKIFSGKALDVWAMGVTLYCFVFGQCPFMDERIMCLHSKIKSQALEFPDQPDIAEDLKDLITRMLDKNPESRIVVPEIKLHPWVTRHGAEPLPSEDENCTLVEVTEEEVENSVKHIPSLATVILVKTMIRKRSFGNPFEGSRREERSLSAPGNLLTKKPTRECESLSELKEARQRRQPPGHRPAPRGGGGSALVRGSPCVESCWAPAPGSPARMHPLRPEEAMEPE

Consider `NCCCNc1nc(Nc2cccc(NC(=O)N3CCCC3)c2)ncc1I`, for which the inhibition in assay [1], in [3], in assay [4], in assay [5], in [6] and in [7] was above 80% in each case. Besides, the inhibition in assay [8], in assay [9] and in [10] was above 80% in each case. Moreover, the IC50 in assay [2] was 120 nM.

As for `c1ccc2c(Nc3cc(C4CCC4)[nH]n3)nc(Nc3ccc4[nH]cnc4c3)nc2c1`, the inhibition in assay [11], in [12], in [13], in assay [14], in assay [15] and in [16] was above 80% in each case. In addition, the inhibition in assay [17], in [18], in [19], in [20], in assay [21] and in assay [22] was above 80% throughout. In addition, the inhibition in assay [23] and in assay [24] was above 80% in each case.
